According to ChEMBL document CHEMBL1133503 (J Med Chem, 2000):

Assays:
[1] = organism: Rattus norvegicus; assay: Bioreduction experiment was conducted by incubation of the sulfoxides with rat liver S-9 fractions in anaerobic conditions (N2, without cofactors); assay type: functional; parameters: concentration or dose not given beside the values
Procedure, shortened: (§1)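 Rat liver S-9 fraction incubated with sulfoxide at 37 °C for 30 min with shaking. Aerobic vials were left open to air. Anaerobic vials were purged with N2 for 10 min before the compound was injected. Cofactor was NADPH, benzaldehyde, 2-hydroxypyrimidine or acetaldehyde, or none. Controls were boiled S-9 and S-9 without cofactors. For menadione, S-9 was preincubated aerobically with 1 equiv for 30 min, then benzaldehyde was added. Sulfide or sulfone was measured by HPLC or TLC densitometry.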

[2] = organism: Rattus norvegicus; assay: Bioreduction experiment was conducted by incubation of the sulfoxides with rat liver S-9 fractions in aerobic conditions (air, benzaldehyde); assay type: functional; procedure, shortened: as §1
[3] = organism: Rattus norvegicus; assay: Bioreduction experiment was conducted by incubation of the sulfoxides with rat liver S-9 fractions in aerobic conditions (air, control); assay type: functional; procedure, shortened: as §1
[4] = organism: Rattus norvegicus; assay: Bioreduction experiment was conducted by incubation of the sulfoxides with rat liver S-9 fractions in aerobic conditions (N2, 2-hydroxypyrimidine); assay type: functional; procedure, shortened: as §1
[5] = organism: Rattus norvegicus; assay: Bioreduction experiment was conducted by incubation of the sulfoxides with rat liver S-9 fractions in aerobic conditions (N2, menadione); assay type: functional; procedure, shortened: as §1
[6] = organism: Rattus norvegicus; assay: Bioreduction experiment was conducted by incubation of the sulfoxides with rat liver S-9 fractions in aerobic conditions (air, without cofactors); assay type: functional; procedure, shortened: as §1
[7] = organism: Rattus norvegicus; assay: Bioreduction experiment was conducted by incubation of the sulfoxides with rat liver S-9 fractions in anaerobic conditions (N2, benzaldehyde); assay type: functional; parameters: concentration or dose not given beside the values; procedure, shortened: as §1
[8] = organism: Rattus norvegicus; assay: Bioreduction experiment was conducted by incubation of the sulfoxides with rat liver S-9 fractions in aerobic conditions (N2, NADPH); assay type: functional; procedure, shortened: as §1
[9] = organism: Rattus norvegicus; assay: Reduction potential (SCE) determined by differential pulse polarography of the sulfoxides […]; assay type: functional
[10] = organism: Rattus norvegicus; assay: Bioreduction experiment was conducted by incubation of the sulfoxides with rat liver S-9 fractions in aerobic conditions (N2, acetaldehyde); assay type: functional; procedure, shortened: as §1
[11] = organism: Rattus norvegicus; assay: Bioreduction experiment was conducted by incubation of the sulfoxides with rat liver S-9 fractions in aerobic conditions (air, NADPH); assay type: functional; procedure, shortened: as §1
[12] = organism: Rattus norvegicus; assay: Bioreduction experiment was conducted by incubation of the sulfoxides with rat liver S-9 fractions in anaerobic conditions N2); assay type: functional; procedure, shortened: as §1
[13] = Relative cytotoxicity is expressed as the ratio of the IC50 values of the corresponding sulfide to sulfoxide or to sulfone; assay type: functional, Cricetulus griseus
Procedure, shortened: (§2)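 V-79 cells (about 7 × 10³ per 100 μL) preincubated 24 h, then exposed to drug for 3 h under oxic conditions. Washed 5× with HBSS and grown 48 h more. Fixed with TCA and stained with SRB. Bound dye dissolved in 10 mM Tris, spotted on TLC and read by video densitometry. IC50 is the mean of triplicates in one experiment. Ratio is IC50 of sulfide over sulfoxide or sulfone.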

[14] = Concentration of drug required to reduce V-79 cell survival to 50% of controls in a SRB assay; assay type: functional, cell-based; conditions: Cricetulus griseus, V79; procedure, shortened: as §2
[15] = Concentration required to reduce cell survival to 10% of controls using V-79 cells in the clonogenic assay, in aerobic conditions; assay type: functional; conditions: Cricetulus griseus, V79
Procedure, shortened: (§3)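 V-79 cells (500 000 per bottle) grown 20 h in MEM with 10% FBS. Hypoxic set gassed 2 h at 37 °C with humidified 95% N2/5% CO2. Drug in ethanol/water or DMF injected through septa. Exposure 3 h under air or hypoxia. Cells trypsinised, counted by trypan blue, 500 plated in triplicate for 6–8 days. Colonies stained with crystal violet, survival relative to solvent control.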

[16] = Hypoxic selectivity expressed as the ratio of IC50 values in air and nitrogen; assay type: functional
[17] = Concentration required to reduce cell survival to 10% of controls using V-79 cells in the clonogenic assay, in anaerobic conditions (hypoxic conditions); assay type: functional; conditions: Cricetulus griseus, V79; procedure, shortened: as §3
[18] = Hypoxia-selective cytotoxicity required to reduce cell survival to 10% of controls using V-79 cells in the clonogenic assay, with N2; assay type: functional; conditions: Cricetulus griseus, V79; procedure, shortened: as §3
[19] = organism: Rattus norvegicus; assay: Bioreduction experiment was conducted by incubation of the sulfoxides with rat liver S-9 fractions in aerobic conditions(air, benzaldehyde); assay type: functional; procedure, shortened: as §1
[20] = organism: Rattus norvegicus; assay: Bioreduction experiment was conducted by incubation of the sulfoxides with rat liver S-9 fractions in anaerobic conditions(N2, benzaldehyde); assay type: functional; procedure, shortened: as §1
[21] = Hypoxia-selective cytotoxicity required to reduce cell survival to 10% of controls using V-79 cells in the clonogenic assay, with air; assay type: functional; conditions: Cricetulus griseus, V79; procedure, shortened: as §3
[22] = organism: Rattus norvegicus; assay: Bioreduction experiment was conducted by incubation of the sulfoxides with rat liver S-9 fractions in aerobic conditions(air, control); assay type: functional; procedure, shortened: as §1
[23] = organism: Rattus norvegicus; assay: Bioreduction experiment was conducted by incubation of the sulfoxides with rat liver S-9 fractions in anaerobic conditions (N2); assay type: functional; procedure, shortened: as §1
[24] = organism: Rattus norvegicus; assay: Bioreduction experiment was conducted by incubation of the sulfoxides with rat liver S-9 fractions in aerobic conditions(air, NADPH); assay type: functional; procedure, shortened: as §1
[25] = organism: Rattus norvegicus; assay: Bioreduction experiment was conducted by incubation of the sulfoxides with rat liver S-9 fractions in anaerobic conditions(N2, without cofactors); assay type: functional; procedure, shortened: as §1
[26] = organism: Rattus norvegicus; assay: Bioreduction experiment was conducted by incubation of the sulfoxides with rat liver S-9 fractions in aerobic conditions(N2, menadione); assay type: functional; procedure, shortened: as §1
[27] = organism: Rattus norvegicus; assay: Bioreduction experiment was conducted by incubation of the sulfoxides with rat liver S-9 fractions in aerobic conditions(air, without cofactors); assay type: functional; procedure, shortened: as §1
[28] = organism: Rattus norvegicus; assay: Bioreduction experiment was conducted by incubation of the sulfoxides with rat liver S-9 fractions in aerobic conditions(N2, acetaldehyde); assay type: functional; procedure, shortened: as §1
[29] = organism: Rattus norvegicus; assay: Bioreduction experiment was conducted by incubation of the sulfoxides with rat liver S-9 fractions in aerobic conditions(N2, 2-hydroxypyrimidine); assay type: functional; procedure, shortened: as §1
[30] = organism: Rattus norvegicus; assay: Bioreduction experiment was conducted by incubation of the sulfoxides with rat liver S-9 fractions in aerobic conditions(N2, NADPH); assay type: functional; procedure, shortened: as §1

## [O-][S+](c1ccccc1)c1ccccc1 [(PHENYLSULFINYL)BENZENE]
[1]
  Bioreduction: 0%
[2]
  Bioreduction: 0%
[3]
  Bioreduction: 0%
[4]
  Bioreduction: 17.4%
[5]
  Bioreduction: 0%
[6]
  Bioreduction: 0%
[7]
  Bioreduction: 18%
[8]
  Bioreduction: 0%
[9]
  E: 2.3 -V
[10]
  Bioreduction: 6%
[11]
  Bioreduction: 11.6 nmol/mg
[12]
  Bioreduction: 0%

## Nc1ccc(S(=O)(=O)c2ccc(N(CCCl)CCCl)cc2)cc1
[13]
  Cytotoxicity: 0.09
[14]
  IC50: 26.9 µM

## O=[N+]([O-])c1ccc(S(=O)(=O)c2ccc(N(CCCl)CCCl)cc2)cc1
[13]
  Cytotoxicity: 0.08
[14]
  IC50: 26.7 µM

## [O-][S+](c1ccc(NCCCl)cc1)c1ccc(NCCCl)cc1
[15]
  IC90: 1580 µM
[16]
  Selectivity: 0.7
[17]
  IC90: 2210 µM

## Cl.[O-][S+](c1ccc(Nc2c3ccccc3nc3ccccc23)cc1)c1ccc(N(CCCl)CCCl)cc1 (centres undefined)
[18]
  IC90: 180 µM
[19]
  Bioreduction: 0%
[20]
  Bioreduction: 2.28%
[21]
  IC90: 4950 µM
[13]
  Cytotoxicity: 0.07
[22]
  Bioreduction: 0%
[14]
  IC50: 26.2 µM
[23]
  Bioreduction: 0%
[24]
  Bioreduction: 0%
[16]
  Selectivity: 27
[25]
  Bioreduction: 1.29%
[26]
  Bioreduction: 1.07%
[27]
  Bioreduction: 0%
[9]
  E: 2.63 -V
[28]
  Bioreduction: 1.79%
[29]
  Bioreduction: 1.34%
[30]
  Bioreduction: 1.37%

## O=[N+]([O-])c1ccc([S+]([O-])c2ccc(N(CCCl)CCCl)cc2)cc1 (centres undefined)
[18]
  IC90: 182 µM
[21]
  IC90: 3680 µM
[13]
  Cytotoxicity: 0.1
[14]
  IC50: 21.9 µM
[16]
  Selectivity: 20

## C[S+]([O-])c1ccccc1 (centres undefined) [METHYLPHENYLSULFOXIDE]
[1]
  Bioreduction: 0%
[7]
  Bioreduction: 10.2%
[9]
  E: 2.4 -V
[12]
  Bioreduction: 0%

## [O-][s+]1c2ccccc2c2ccccc21
[1]
  Bioreduction: 0%
[7]
  Bioreduction: 4.4%
[9]
  E: 1.82 -V
[12]
  Bioreduction: 0%
